We go through two compounds from ChEMBL document CHEMBL1141909, “3-Arylidene-1-(4-nitrophenylmethylene)-3,4-dihydro-1H-naphthalen-2-ones and related compounds displaying selective toxicity and reversal of multidrug resistance in neoplastic cells” (2005).

Test [1] can be described thus: Effect of compound on multidrug resistance in murine L-5178 cells at 4 ug/ml concentration; expressed as fluorescence activity ratio (treated/untreated cells). It counts as functional, Mus musculus.
Test [2] is described as follows: Selectivity index of compound towards human malignant cell lines. The format is functional.
A short description of test [3]: Concentration for 50% cytotoxicity towards nonmalignant cells expressed in HPC normal pulp cells. The following applies: Homo sapiens.
For another test, the system named is HL-60. Kind of test: Concentration for 50% cytotoxicity towards malignant cells expressed in HL-60 neoplastic cell line. It counts as functional. The note with it: Homo sapiens. The method in brief: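 Human promyelocytic leukaemia HL-60 cells were grown in RPMI1640 with 10% FBS and exposed to various compound concentrations for 24 h. Viable cell number was counted by trypan blue exclusion. CC50 was taken from dose-response curves, mean of duplicate determinations.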

Test [4] is described as follows: Effect of compound on multidrug resistance in colon320 neoplasm cells at 4 ug/ml concentration; expressed as fluorescence activity ratio (treated/untreated cells). It counts as functional, Homo sapiens.
Test [5] in a line: Concentration for 50% cytotoxicity towards nonmalignant cells expressed in HPLF normal periodontal ligament fibroblasts. The following applies: Homo sapiens.
A short description of test [6]: Effect of compound on multidrug resistance in colon320 neoplasm cells at 40 ug/ml concentration; expressed as fluorescence activity ratio (treated/untreated cells). The format is functional, Homo sapiens.
The test system of a further test is HSC-3. Kind of test: Concentration for 50% cytotoxicity towards malignant cells expressed in HSC-3 neoplastic cell line. It counts as functional. The note with it: Homo sapiens. The method in brief:
(§1)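 Human oral squamous carcinoma HSC-2 and HSC-3 and submandibular gland carcinoma HSG cells were grown in DMEM with 10% heat-inactivated FBS. Near-confluent cells were exposed to various compound concentrations for 24 h. Viable cells were read by MTT (absorbance of stained lysate at 540). CC50 came from dose-response curves as the mean of duplicates.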

Test [7] is described as follows: Concentration for 50% cytotoxicity towards malignant cells expressed in HSC-2 neoplastic cell line. The format is functional. The following applies: Homo sapiens. The method in brief: as §1
A short description of test [8]: Concentration for 50% cytotoxicity towards malignant cells expressed in HSG neoplastic cell line. The format is functional. The note with it: Homo sapiens. The method in brief: as §1
Test [9] in a line: Effect of compound on multidrug resistance in murine L-5178 cells at 40 ug/ml concentration; expressed as fluorescence activity ratio (treated/untreated cells). The format is functional, Mus musculus.
Test [10] in a line: Concentration for 50% cytotoxicity towards nonmalignant cells expressed in HGF normal gingival fibroblasts. The note with it: Homo sapiens.
A short description of test [11]: Effect of compound on multidrug resistance in murine L-5178 cells at 10 ug/ml concentration; expressed as fluorescence activity ratio (treated/untreated cells). The format is functional, Mus musculus.

What is called CC50 is the concentration that lowers cell viability or growth by half. Low values mean greater toxicity to the cells, high ones lower toxicity to the cells.

Regarding `O=C1/C(=C/c2ccc3c(c2)OCO3)Cc2ccccc2/C1=C\c1ccc([N+](=O)[O-])cc1`, the Effect was found to be 3.27 in [1], 1.95 in test [4], 2.27 in test [6] and 3.87 in [9]. The SI in test [2] is > 92. The CC50 was > 400 µM in test [3]; 2.2 µM in the test on HL-60; > 400 µM in [5]; 7.6 µM in the test with HSC-3; 2.6 µM in test [7]; 5 µM in [8]. Moreover, in [10], the half-maximal cytotoxic concentration (CC50) was > 400 µM.
On to `COc1ccc(CCN(C)CCCC(C#N)(c2ccc(OC)c(OC)c2)C(C)C)cc1OC` (stereo not drawn) [VERAPAMIL], for which the Effect in test [11] worked out at 38.2.
